# Calls of active or inactive are those of the source. No cut-off for these calls is given here.
# What was measured:
# [1] = target: Plasmepsin V (Plasmodium falciparum (isolate 3D7), UniProt Q8I6Z5); assay: (§1) Inhibition of Plasmodium falciparum […] plasmepsin-5 using DABCYL-GNKRTLAQKQG-EDANS as substrate measured every 15 mins of 75 mins by fluorescence assay
# [2] = test system: Plasmodium falciparum; assay: Antimalarial activity against chloroquine-sensitive Plasmodium falciparum 3D7 infected in […] after 72 hrs by SYBR Green I-based fluorescence method; type: functional, organism-based; settings: 3D7, 72 h
# [3] = test system: Plasmodium falciparum; assay: Antimalarial activity against Plasmodium falciparum; type: functional, organism-based
# [4] = test system: Plasmodium chabaudi; assay: Antimalarial activity against Plasmodium chabaudi ASS infected in NIH mouse assessed as inhibition of parasitemia at 150 to 300 mg/kg, po qd for 4 days; type: functional; settings: dose mg/kg 150-300
# [5] = test system: Mus musculus; assay: Toxicity in Plasmodium chabaudi ASS infected NIH mouse assessed as survival at 10 to 300 mg/kg, po qd for 4 days; type: organism-based; parameters: dose 10-300 mg/kg, route oral; settings: in vivo, 96 h
# [6] = test system: Plasmodium chabaudi; assay: Antimalarial activity against Plasmodium chabaudi ASS infected in NIH mouse assessed as inhibition of parasitemia at 100 mg/kg, po qd for 4 days; type: functional; settings: 96 h
# How it was run: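 Mice infected with P. chabaudi were given oral doses once daily for four days, starting four hours after infection. Parasitemia was read on Day 4 postinoculation and expressed as percent inhibition of parasitemia.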
# [7] = test system: Liver microsome; assay: Metabolic stability in human liver microsomes at 1 uM after 5 to 30 mins; type: ADME
# [8] = test system: Liver microsome; assay: Metabolic stability in rat liver microsomes at 1 uM after 5 to 30 mins; type: ADME
# [9] = Metabolic stability in mouse liver microsomes at 1 uM after 5 to 30 mins; type: ADME, Microsome
# [10] = target: Cytochrome P450 3A4 (Homo sapiens, UniProt P08684); assay: Inhibition of human recombinant CYP3A4 after 30 mins; type: ADME; settings: recombinant enzyme, 0.5 h
# [11] = target: Cytochrome P450 2C19 (Homo sapiens, UniProt P33261); assay: Inhibition of human recombinant CYP2C19 after 30 mins; type: ADME; settings: recombinant enzyme, 0.5 h
# [12] = target: Cytochrome P450 2D6 (Homo sapiens, UniProt P10635); assay: Inhibition of human recombinant CYP2D6 after 30 mins; type: ADME; settings: recombinant enzyme, 0.5 h
# [13] = target: Cytochrome P450 2C9 (Homo sapiens, UniProt P11712); assay: Inhibition of human recombinant CYP2C9 after 30 mins; type: ADME; settings: recombinant enzyme, 0.5 h
# [14] = target: T1, Cytochrome P450 1A2 (Homo sapiens, UniProt P05177); assay: Inhibition of human recombinant CYP1A2 after 30 mins; type: ADME; settings: recombinant enzyme, 0.5 h
# T1 sequence (P05177 whole entry): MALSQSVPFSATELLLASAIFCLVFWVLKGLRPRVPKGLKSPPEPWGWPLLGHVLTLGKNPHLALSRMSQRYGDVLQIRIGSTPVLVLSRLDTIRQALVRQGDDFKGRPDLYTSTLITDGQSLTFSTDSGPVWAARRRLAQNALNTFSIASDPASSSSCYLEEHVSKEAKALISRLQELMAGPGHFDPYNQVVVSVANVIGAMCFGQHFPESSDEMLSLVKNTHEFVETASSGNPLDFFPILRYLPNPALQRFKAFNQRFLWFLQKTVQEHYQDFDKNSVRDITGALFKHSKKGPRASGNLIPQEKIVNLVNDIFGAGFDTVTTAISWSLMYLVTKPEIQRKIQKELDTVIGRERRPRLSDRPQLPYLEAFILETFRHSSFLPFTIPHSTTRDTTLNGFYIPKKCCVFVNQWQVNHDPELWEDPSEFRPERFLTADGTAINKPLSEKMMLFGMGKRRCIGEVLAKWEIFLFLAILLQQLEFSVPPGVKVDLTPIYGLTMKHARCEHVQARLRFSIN
# [15] = test system: HepG2; assay: Cytotoxicity against human HepG2 cells after 72 hrs; type: cell-based; settings: hepg2, 72 h
# [16] = test system: Plasmodium falciparum; assay: Antimalarial activity against chloroquine-sensitive Plasmodium falciparum 3D7 infected in […] after 48 hrs by SYBR Green I-based fluorescence method; type: functional, organism-based
# [17] = test system: Plasmodium falciparum; assay: Antimalarial activity against chloroquine and pyrimethamine-resistant Plasmodium falciparum Dd2 infected in […] after 48 hrs by SYBR Green I-based fluorescence method; type: functional; settings: Dd2, 48 h
# [18] = Selectivity ratio of IC50 for human cathepsin E to IC50 for Plasmodium falciparum plasmepsin-2
# [19] = Selectivity ratio of IC50 for human cathepsin D to IC50 for Plasmodium falciparum plasmepsin-2
# [20] = Selectivity ratio of IC50 for human BACE1 to IC50 for Plasmodium falciparum plasmepsin-2
# [21] = target: Plasmepsin V (Plasmodium falciparum (isolate 3D7)) (UniProt Q8I6Z5); assay: as §1
# Chain of Plasmepsin V (Plasmodium falciparum (isolate 3D7)) (Q8I6Z5 whole entry, looked up): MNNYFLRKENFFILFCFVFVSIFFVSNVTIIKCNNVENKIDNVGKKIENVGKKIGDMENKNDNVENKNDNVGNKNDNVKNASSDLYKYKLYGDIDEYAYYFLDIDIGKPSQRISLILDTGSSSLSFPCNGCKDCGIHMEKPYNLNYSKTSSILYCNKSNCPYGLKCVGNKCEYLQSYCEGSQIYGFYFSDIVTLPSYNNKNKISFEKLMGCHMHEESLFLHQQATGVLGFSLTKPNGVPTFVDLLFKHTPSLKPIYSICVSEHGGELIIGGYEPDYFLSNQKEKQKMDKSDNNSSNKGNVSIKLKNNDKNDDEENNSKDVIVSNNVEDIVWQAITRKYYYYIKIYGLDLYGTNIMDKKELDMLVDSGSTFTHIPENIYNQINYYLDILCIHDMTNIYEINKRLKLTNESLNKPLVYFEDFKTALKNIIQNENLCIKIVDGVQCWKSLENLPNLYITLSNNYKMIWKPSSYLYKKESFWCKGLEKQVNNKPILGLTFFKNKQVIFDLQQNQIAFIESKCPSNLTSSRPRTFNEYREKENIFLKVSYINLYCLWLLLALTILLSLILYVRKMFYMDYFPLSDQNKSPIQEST
# Chain of Cytochrome P450 2D6 (P10635 whole entry): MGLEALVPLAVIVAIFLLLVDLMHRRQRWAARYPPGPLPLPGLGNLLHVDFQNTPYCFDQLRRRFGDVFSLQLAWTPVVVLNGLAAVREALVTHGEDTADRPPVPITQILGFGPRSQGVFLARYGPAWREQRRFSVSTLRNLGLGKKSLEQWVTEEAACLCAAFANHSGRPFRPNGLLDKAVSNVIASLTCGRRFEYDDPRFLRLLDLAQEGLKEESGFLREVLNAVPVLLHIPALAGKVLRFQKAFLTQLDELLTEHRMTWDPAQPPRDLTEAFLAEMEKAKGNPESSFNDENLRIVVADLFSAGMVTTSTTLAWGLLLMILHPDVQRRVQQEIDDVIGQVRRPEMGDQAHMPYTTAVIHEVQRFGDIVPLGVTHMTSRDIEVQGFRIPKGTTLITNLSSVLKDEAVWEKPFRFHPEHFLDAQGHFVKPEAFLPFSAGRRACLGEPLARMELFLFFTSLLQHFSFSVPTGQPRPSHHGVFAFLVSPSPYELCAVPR
# Chain of Plasmepsin V (Q8I6Z5 whole entry): as the sequence (Q8I6Z5 whole entry, looked up) above
# Chain of Cytochrome P450 3A4 (P08684 whole entry): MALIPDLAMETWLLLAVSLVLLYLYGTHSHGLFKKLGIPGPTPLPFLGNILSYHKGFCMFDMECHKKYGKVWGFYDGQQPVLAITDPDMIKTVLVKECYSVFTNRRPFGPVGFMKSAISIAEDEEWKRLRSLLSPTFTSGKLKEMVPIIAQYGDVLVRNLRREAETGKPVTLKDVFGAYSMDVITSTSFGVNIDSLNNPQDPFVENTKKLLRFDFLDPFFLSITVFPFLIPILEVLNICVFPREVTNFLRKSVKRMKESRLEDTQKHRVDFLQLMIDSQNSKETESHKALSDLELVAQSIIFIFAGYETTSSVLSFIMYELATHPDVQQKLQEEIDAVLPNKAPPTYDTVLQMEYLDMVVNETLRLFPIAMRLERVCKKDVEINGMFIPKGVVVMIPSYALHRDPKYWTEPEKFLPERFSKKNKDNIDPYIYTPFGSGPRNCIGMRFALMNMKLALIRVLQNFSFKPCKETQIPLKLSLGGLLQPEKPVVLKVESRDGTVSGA
# Chain of Cytochrome P450 2C9 (P11712 whole entry): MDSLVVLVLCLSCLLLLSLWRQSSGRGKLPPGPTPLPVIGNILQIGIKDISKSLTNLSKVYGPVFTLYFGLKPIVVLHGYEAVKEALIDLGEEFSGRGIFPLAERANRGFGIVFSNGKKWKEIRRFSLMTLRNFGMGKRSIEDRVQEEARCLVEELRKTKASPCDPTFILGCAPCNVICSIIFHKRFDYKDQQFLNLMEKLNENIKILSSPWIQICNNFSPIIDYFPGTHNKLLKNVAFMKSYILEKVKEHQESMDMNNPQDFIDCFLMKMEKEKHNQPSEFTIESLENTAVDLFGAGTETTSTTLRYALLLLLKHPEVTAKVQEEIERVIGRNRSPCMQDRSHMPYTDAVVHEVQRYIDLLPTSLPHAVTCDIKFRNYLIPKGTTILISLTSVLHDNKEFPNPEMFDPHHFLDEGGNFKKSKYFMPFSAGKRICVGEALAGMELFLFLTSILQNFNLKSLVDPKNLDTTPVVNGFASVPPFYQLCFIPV
# Chain of Cytochrome P450 2C19 (P33261 whole entry): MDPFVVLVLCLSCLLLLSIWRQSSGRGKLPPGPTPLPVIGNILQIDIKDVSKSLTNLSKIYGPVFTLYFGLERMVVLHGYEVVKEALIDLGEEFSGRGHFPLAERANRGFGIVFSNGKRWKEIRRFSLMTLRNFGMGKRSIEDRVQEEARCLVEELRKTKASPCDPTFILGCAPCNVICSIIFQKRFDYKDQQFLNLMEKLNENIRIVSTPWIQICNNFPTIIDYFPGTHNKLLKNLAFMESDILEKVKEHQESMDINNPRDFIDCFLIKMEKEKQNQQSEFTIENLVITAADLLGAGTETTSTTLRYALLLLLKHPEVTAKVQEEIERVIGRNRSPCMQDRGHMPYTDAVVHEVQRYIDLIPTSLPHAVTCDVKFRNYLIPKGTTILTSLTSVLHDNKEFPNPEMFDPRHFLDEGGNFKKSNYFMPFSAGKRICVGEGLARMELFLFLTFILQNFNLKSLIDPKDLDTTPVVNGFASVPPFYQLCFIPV
smiles,measurement,setting,value
CCC(CN1C(=N)NC(c2ccccc2)(c2ccccc2)C1=O)c1ccccc1 (racemic),IC50,[1],977 nM
same,IC50,[2],2760 nM
same,IC50,[3],140 nM
COc1ccc(C2(c3ccc(OC)cc3)NC(=N)N(C3CCCCC3)C2=O)cc1,inhibition (INH),[4],100%
same,Activity,[5],Non-toxic
same,inhibition in vivo at 100 mg/kg,[6],89%
same,Stability,[7],Stable
same,Stability,[8],Stable
same,Stability,[9],Stable
same,inhibition (INH),[10],Active
same,inhibition (INH),[11],Not Active
same,inhibition (INH),[12],Not Active
same,inhibition (INH),[13],Not Active
same,inhibition (INH),[14],Not Active
same,Activity,[15],Toxic
same,inhibition,[16],Active
same,IC50,[17],480 nM
same,Ratio IC50,[18],300
same,Ratio IC50,[19],> 1000
same,Ratio IC50,[20],> 1000
same,inhibition,[21],inactive
same,IC50,[2],463 nM
